Test [1] deals with Escherichia coli. The experiment in a line: Distribution of Escherichia coli AB1157 IL05 new born cells containing eight ori foci at 32 ug/ml after 14 hrs incubation. In kind it is functional. A digest of the protocol:
(§1)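 IL05(pWX6) (LacI-CFP/TetR-YFP marking ori and ter arrays) grown at 37°C in M9-sodium acetate with required amino acids, 100 μg/ml ampicillin, 0.5 mM IPTG, 40 ng/ml anhydrotetracycline. AMK added at OD600 0.05. After 14 h, cells placed on 1% agarose-PBS pads, imaged (×100, phase plus fluorescence). 200 cells per culture classified by ori/ter foci number; three independent experiments.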

Test [2] deals with Escherichia coli. Kind of test: Assembly of Z-ring in Escherichia coli AB1157 IL06(pCP12) cells at 4 ug/ml.
Test [3] relates to Escherichia coli. The experiment in a line: Distribution of Escherichia coli AB1157 IL05 new born cells containing duplicated ori and ter foci at 4 ug/ml after 14 hrs incubation. In kind it is functional. A digest of the protocol:
as §1

The test system of test [4] is Escherichia coli. The experiment in a line: Distribution of Escherichia coli AB1157 IL05 new born cells containing one ori and one ter foci at 16 ug/ml after 14 hrs incubation. In kind it is functional. A digest of the protocol: as §1
Test [5] concerns Escherichia coli. The experiment in a line: Distribution of Escherichia coli AB1157 IL05 new born cells containing eight ori foci at 4 ug/ml after 14 hrs incubation. In kind it is functional. A digest of the protocol:
as §1

Test [6] deals with Escherichia coli. The experiment in a line: Distribution of Escherichia coli AB1157 IL05 new born cells containing four ori foci at 32 ug/ml after 14 hrs incubation. Format: functional. A digest of the protocol: as §1
Test [7] deals with Escherichia coli. Kind of test: Distribution of Escherichia coli AB1157 IL05 new born cells containing duplicated sister ori foci at 16 ug/ml after 14 hrs incubation. In kind it is functional. A digest of the protocol: as §1
Test [8] relates to Escherichia coli. Kind of test: Distribution of Escherichia coli AB1157 IL05 new born cells containing duplicated ori and ter foci at 8 ug/ml after 14 hrs incubation. Format: functional. A digest of the protocol: as §1
For test [9], the system named is Escherichia coli. The experiment in a line: Distribution of Escherichia coli AB1157 IL05 new born cells containing one ori and one ter foci at 8 ug/ml after 14 hrs incubation. Format: functional. A digest of the protocol: as §1
Test [10] has as its system Escherichia coli. The experiment in a line: Distribution of Escherichia coli AB1157 IL05 new born cells containing duplicated ori and ter foci at 32 ug/ml after 14 hrs incubation. In kind it is functional. A digest of the protocol:
as §1

Test [11] deals with Escherichia coli. The experiment in a line: Distribution of Escherichia coli AB1157 IL05 new born cells containing eight ori foci at 16 ug/ml after 14 hrs incubation. In kind it is functional. A digest of the protocol: as §1
Test [12] concerns Escherichia coli. The experiment in a line: Distribution of Escherichia coli AB1157 IL05 new born cells containing one ori and one ter foci at 32 ug/ml after 14 hrs incubation. Format: functional. A digest of the protocol: as §1
The subject of test [13] is Escherichia coli. Kind of test: Distribution of Escherichia coli AB1157 IL05 new born cells containing duplicated sister ori foci at 8 ug/ml after 14 hrs incubation. In kind it is functional. A digest of the protocol: as §1
Test [14] relates to Escherichia coli. Kind of test: Distribution of Escherichia coli AB1157 IL05 new born cells containing duplicated sister ori foci at 32 ug/ml after 14 hrs incubation. In kind it is functional. A digest of the protocol: as §1
The subject of test [15] is Escherichia coli. Kind of test: Distribution of Escherichia coli AB1157 IL05 new born cells containing one ori and one ter foci at 4 ug/ml after 14 hrs incubation. In kind it is functional. A digest of the protocol: as §1
Test [16] deals with Escherichia coli. The experiment in a line: Distribution of Escherichia coli AB1157 IL05 new born cells containing four ori foci at 16 ug/ml after 14 hrs incubation. In kind it is functional. A digest of the protocol: as §1
In test [17] the test system is Escherichia coli. The experiment in a line: Distribution of Escherichia coli AB1157 IL05 new born cells containing four ori foci at 8 ug/ml after 14 hrs incubation. In kind it is functional. A digest of the protocol:
as §1

Test [18] concerns Escherichia coli. Kind of test: Distribution of Escherichia coli AB1157 IL05 new born cells containing eight ori foci at 8 ug/ml after 14 hrs incubation. In kind it is functional. A digest of the protocol:
as §1

In test [19] the test system is Escherichia coli. Kind of test: Sublethal concentration measured by presence of granular bodies in Escherichia coli AB1157 IL05 cells at 4 ug/ml after 14 hrs incubation. Format: functional, organism-based. A digest of the protocol: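 IL05(pWX6) grown 14 h at 37°C in acetate minimal medium with AMK added at OD600 0.05. Cells then examined by phase-contrast microscopy in 27% gelatin-containing minimal medium, scoring polar granular bodies and nucleoids.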

Test [20] concerns Escherichia coli. Kind of test: Distribution of Escherichia coli AB1157 IL05 new born cells containing duplicated ori and ter foci at 16 ug/ml after 14 hrs incubation. In kind it is functional. A digest of the protocol: as §1
Test [21] deals with Escherichia coli. Kind of test: Loss of cell viability in Escherichia coli AB1157 IL05 above 16 ug/ml after 8 hrs incubation. In kind it is functional, organism-based.
Test [22] deals with Escherichia coli. The experiment in a line: Distribution of Escherichia coli AB1157 IL05 new born cells containing duplicated sister ori foci at 4 ug/ml after 14 hrs incubation. In kind it is functional. A digest of the protocol:
as §1

Test [23] concerns Escherichia coli. The experiment in a line: Distribution of Escherichia coli AB1157 IL05 new born cells containing four ori foci at 4 ug/ml after 14 hrs incubation. In kind it is functional. A digest of the protocol:
as §1

SMILES strings stand for the structures. The source made the active and inactive calls. The calls are words filed in the database; no cut-off is given here.

For `NCC[C@H](O)C(=O)N[C@@H]1C[C@H](N)[C@@H](O[C@H]2O[C@H](CN)[C@@H](O)[C@H](O)[C@H]2O)[C@H](O)[C@H]1O[C@H]1O[C@H](CO)[C@@H](O)[C@H](N)[C@H]1O` [AMIKACIN], the Activity in [1] worked out at 0%; in [2] it was 35%; in test [3], 48%; in test [4], 6%; in [5] it was 8%; in test [6] it was 0%. In addition, the Activity in test [7] is listed as 3%; in [8] it was 36%; in test [9], 0%; in test [10], 31%; in [11], 11%; in test [12], 32%. In addition, the Activity in test [13] is 0%; in [14], 37%; in [15], 0%; in [16], 46%; in test [17], 69%; in test [18], 5%. Also, the Activity in test [20] was determined as 34%; in test [22], 0%; in test [23], 44%. Moreover, the outcome in test [19] was Active. In addition, the outcome in test [21] was inactive.

These data come from ChEMBL document CHEMBL1142132, “Sublethal concentrations of the aminoglycoside amikacin interfere with cell division without affecting chromosome dynamics” (2007).
